According to ChEMBL document CHEMBL4396885, “Thioether-based 2-aminobenzamide derivatives: Novel HDAC inhibitors with potent in vitro and in vivo antitumor activity” (Eur J Med Chem, 2019):

Experiments:
[1] = test system: A549; assay: Induction of apoptosis in human A549 cells assessed as necrotic cells at 2 uM after 48 hrs by Annexin V-FITC/propidium iodide staining based flow cytometry (reference value: 0.135%); type: functional
Summary of the method: (§1)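 A549 seeded 4×10⁶ cells/well, dosed after 12 h with compound at various concentrations, harvested after 48 h. Resuspended in annexin-binding buffer, stained with Annexin V-FITC and propidium iodide for 15 min in the dark, analysed by flow cytometry; means of three separate experiments.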

[2] = target: T1, Protein deacetylase HDAC6 (Homo sapiens, UniProt Q9UBN7); assay: Inhibition of recombinant human His tagged HDAC6 expressed in baculovirus infected insect cells assessed as decrease in deacetylation of FLUOR DE LYS SIRT1 substrate by measuring decrease in fluorescence preincubated for 10 mins followed by substrate addition and measured after 30 mins by fluorescence based assay
T1 sequence (Q9UBN7 whole entry): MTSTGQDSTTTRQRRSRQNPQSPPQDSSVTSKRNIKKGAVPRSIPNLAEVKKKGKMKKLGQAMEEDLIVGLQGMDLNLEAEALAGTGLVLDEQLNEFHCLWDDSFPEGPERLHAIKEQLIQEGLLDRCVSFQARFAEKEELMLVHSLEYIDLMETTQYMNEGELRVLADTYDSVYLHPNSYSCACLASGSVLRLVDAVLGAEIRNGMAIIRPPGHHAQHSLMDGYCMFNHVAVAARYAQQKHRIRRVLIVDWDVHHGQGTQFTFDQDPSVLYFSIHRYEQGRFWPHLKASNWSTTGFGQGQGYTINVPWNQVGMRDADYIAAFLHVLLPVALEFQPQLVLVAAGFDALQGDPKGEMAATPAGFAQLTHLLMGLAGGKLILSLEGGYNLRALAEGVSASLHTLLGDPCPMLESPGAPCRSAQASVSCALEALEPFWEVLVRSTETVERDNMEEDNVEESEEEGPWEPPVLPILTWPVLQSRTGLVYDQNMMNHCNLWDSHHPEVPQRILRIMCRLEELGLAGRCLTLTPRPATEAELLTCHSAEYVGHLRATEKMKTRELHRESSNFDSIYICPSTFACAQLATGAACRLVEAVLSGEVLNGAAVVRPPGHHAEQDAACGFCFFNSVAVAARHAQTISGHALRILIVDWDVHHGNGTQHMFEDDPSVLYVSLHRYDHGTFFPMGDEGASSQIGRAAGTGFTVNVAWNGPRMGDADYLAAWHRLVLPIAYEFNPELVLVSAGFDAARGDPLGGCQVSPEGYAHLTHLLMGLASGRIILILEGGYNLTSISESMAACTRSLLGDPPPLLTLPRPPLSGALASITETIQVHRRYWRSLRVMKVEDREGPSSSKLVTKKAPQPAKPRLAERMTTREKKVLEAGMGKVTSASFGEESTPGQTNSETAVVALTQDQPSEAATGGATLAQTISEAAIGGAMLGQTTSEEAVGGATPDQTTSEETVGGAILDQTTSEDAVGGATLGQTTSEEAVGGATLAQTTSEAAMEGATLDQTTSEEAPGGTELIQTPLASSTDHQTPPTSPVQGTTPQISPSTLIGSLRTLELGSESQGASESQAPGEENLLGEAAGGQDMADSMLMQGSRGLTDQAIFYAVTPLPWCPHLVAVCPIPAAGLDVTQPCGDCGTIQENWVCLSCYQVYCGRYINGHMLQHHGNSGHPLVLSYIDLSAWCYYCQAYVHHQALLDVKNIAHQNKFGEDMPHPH

[3] = test system: HeLa; assay: Antiproliferative activity against human HeLa cells assessed as decrease in cell viability after 72 hrs by CCK-8 assay; type: functional, cell-based
Summary of the method: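 Cells grown to 70–85% confluence (A375, A549, HCT116 in RPMI1640; HeLa, SMMC7721 in DMEM; 10% FBS, 37 °C, 5% CO2), seeded 4000/well, dosed after 12 h across a concentration range, incubated 72 h, then CCK-8 for 1 h; absorbance at 450 nm. IC50 as mean ± SD of three separate experiments.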

[4] = test system: A549; assay: Cell cycle arrest in human A549 cells assessed as accumulation of cells at G0/G1 phase at 0.5 uM after 48 hrs by propidium iodide staining-based flow cytometry (reference value: 73.35%); type: functional
[5] = AUC (0 to infinity) in ICR mouse at 4 mg/kg, iv after 0.08 to 24 hrs by LC-MS/MS analysis; type: ADME, organism-based; design: dose 4 mg/kg, time infinity, route intravenous; conditions: in vivo
Summary of the method: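 Male ICR mice (29.7~37.4 g), single iv dose 4 mg/kg in DMSO:40% SBE-β-CD 20:80 (v/v). Retro-orbital blood at 0.08–24 h into EDTA-K2 tubes; plasma protein-precipitated with acetonitrile containing internal standards, analysed by LC-MS/MS; n=3 per time point; noncompartmental analysis.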

[6] = test system: A549; assay: Induction of apoptosis in human A549 cells assessed as late apoptotic cells at 0.5 uM after 48 hrs by Annexin V-FITC/propidium iodide staining based flow cytometry (reference value: 0.637%); type: functional; summary of the method: as §1
[7] = test system: A549; assay: Cell cycle arrest in human A549 cells assessed as accumulation of cells at G2/M phase at 1 uM after 48 hrs by propidium iodide staining-based flow cytometry (reference value: 13.62%); type: functional
[8] = test system: A549; assay: Cell cycle arrest in human A549 cells assessed as accumulation of cells at G2/M phase at 2 uM after 48 hrs by propidium iodide staining-based flow cytometry (reference value: 13.62%); type: functional
[9] = test system: A549; assay: Induction of apoptosis in human A549 cells assessed as necrotic cells at 1 uM after 48 hrs by Annexin V-FITC/propidium iodide staining based flow cytometry (reference value: 0.135%); type: functional; summary of the method: as §1
[10] = test system: A549; assay: Induction of apoptosis in human A549 cells assessed as viable cells at 2 uM after 48 hrs by Annexin V-FITC/propidium iodide staining based flow cytometry (reference value: 98%); type: functional; conditions: A549, 48 h, read-out: Activity; summary of the method: as §1

SMILES | Activity [1] [%] | IC50 [2] [µM] | IC50 [3] [µM] | Activity [4] [%] | AUC(0-inf) [5] [ng·h/mL] | Activity [6] [%] | Activity [7] [%] | Activity [8] [%] | Activity [9] [%] | viability at 2 µM [10] [%]
COc1ccc(SCc2ccc(C(=O)Nc3ccccc3N)cc2)cc1 | 20.3 | > 32 | 2.39 | 64.38 | 740 | 15 | 38.3 | 48.06 | 1.5 | 47.5
CCc1ccc(SCc2ccc(C(=O)Nc3ccccc3N)cc2)cc1 | 13.2 | > 32 | 3.8 | 33.89 | 874 | 7.08 | 59.87 | 66.48 | 8.44 | 63.5
